As a reminder, the IC50 is the concentration that gives 50% inhibition. Usually inhibition stands for how much of the control response was suppressed. A lower inhibition goes with a response near the control.

The text below walks through data of ChEMBL document CHEMBL2146365, “Design and synthesis of EGFR dimerization inhibitors and evaluation of their potential in the treatment of psoriasis” (Bioorg Med Chem, 2012).

Test [1] in a line: Growth inhibition of HPV-16 transformed human CCD-1106 cells after 72 hrs by MTT assay. The test is classed as functional. The following applies: CCD-1106, 72 h. The method in brief:
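Cells were seeded at 10,000 cells/well in keratinocyte serum-free medium with L-glutamine, bovine pituitary extract and EGF, at 37 °C under 5% CO2, and attached overnight. Eight drug concentrations were run with six in-plate replicates, DMSO <1%, for 72 h. MTT (0.5 mg/ml) was added for 2 h, formazan was dissolved in 90% isopropanol/10% DMSO and A590 was read. Growth is expressed relative to the untreated control.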

Test [2] in a line: Antioxidant activity in bovine brain assessed as inhibition of iron-ascorbate-induced lipid peroxidation by thiobarbituric acid test. The class given is functional, tissue-based, Bos taurus. The method, boiled down:
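Hit compounds were tested for inhibition of lipid peroxidation by the thiobarbituric acid (TBA) assay. Propyl gallate served as the standardizing positive control, tested at 100 µM.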

For test [3], the target named is Epidermal growth factor receptor (Homo sapiens) (UniProt P00533). In words: Inhibition of phosphorylated EGFR dimerization in HPV-16 transformed human CCD-1106 cells at 155.4 uM after 30 mins by densitometric analysis. The class given is cell-based. The method in brief: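 CCD-1106 cells were exposed to compounds for 30 min at 37 °C, then stimulated with EGF 50 ng/mL for 10 min. They were cross-linked with 2 mM BS3 for 30 min at room temperature and quenched with Tris (pH 7.5). Lysates were run on SDS-PAGE and immunoblotted for phospho-EGFR (Tyr1173) and total EGFR. The ~340 kDa dimer band was quantified by densitometry against the no-inhibitor control.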
Chain of Epidermal growth factor receptor (Homo sapiens) (P00533 whole entry): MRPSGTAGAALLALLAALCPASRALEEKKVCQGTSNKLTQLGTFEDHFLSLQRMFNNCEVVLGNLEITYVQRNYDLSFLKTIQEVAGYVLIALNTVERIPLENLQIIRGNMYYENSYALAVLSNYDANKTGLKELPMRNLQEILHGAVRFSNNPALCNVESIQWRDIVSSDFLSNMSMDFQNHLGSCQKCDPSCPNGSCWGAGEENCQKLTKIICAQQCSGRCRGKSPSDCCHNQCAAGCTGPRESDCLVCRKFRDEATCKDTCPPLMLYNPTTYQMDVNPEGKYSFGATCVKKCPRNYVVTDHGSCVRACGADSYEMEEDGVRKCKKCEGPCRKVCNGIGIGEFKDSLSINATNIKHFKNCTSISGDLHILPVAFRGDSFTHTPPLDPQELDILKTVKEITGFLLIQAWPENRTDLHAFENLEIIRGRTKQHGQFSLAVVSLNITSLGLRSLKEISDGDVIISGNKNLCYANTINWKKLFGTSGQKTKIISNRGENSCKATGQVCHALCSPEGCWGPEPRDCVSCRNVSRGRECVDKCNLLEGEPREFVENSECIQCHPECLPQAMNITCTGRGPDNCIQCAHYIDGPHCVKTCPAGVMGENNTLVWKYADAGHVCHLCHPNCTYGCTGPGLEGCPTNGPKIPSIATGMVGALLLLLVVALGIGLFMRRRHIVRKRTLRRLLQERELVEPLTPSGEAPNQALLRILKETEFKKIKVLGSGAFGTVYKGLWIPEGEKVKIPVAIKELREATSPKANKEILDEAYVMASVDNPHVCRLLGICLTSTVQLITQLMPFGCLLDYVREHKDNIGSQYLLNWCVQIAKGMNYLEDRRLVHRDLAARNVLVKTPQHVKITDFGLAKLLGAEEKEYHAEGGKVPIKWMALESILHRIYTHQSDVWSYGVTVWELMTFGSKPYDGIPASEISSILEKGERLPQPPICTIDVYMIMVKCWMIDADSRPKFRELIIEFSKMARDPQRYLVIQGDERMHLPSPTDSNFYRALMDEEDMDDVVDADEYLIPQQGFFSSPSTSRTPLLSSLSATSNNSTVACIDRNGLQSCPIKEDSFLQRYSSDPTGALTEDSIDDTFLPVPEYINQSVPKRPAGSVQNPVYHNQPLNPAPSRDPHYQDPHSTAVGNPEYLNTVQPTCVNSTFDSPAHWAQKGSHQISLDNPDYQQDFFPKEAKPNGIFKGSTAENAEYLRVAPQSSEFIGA

Test [4] shares this target. In words: Inhibition of EGFR-mediated ERK1 phosphorylation in HPV-16 transformed human CCD-1106 cells at 153 uM after 30 mins by densitometric analysis. The class given is cell-based. The method in brief: (§1)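 CCD-1106 cells were treated with compound for 30 min at 37 °C, then stimulated with EGF. Lysates were separated by SDS-PAGE, blotted to nitrocellulose and blocked in 3% BSA/NaTT. Blots were probed with p-ERK (E-4) or p-p38 (D-8) antibodies, detected by ECL and quantified by densitometry.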

Test [5] shares this target. The test is described as follows: Inhibition of EGFR-mediated ERK2 phosphorylation in HPV-16 transformed human CCD-1106 cells at 153 uM after 30 mins by densitometric analysis. The test is classed as cell-based. The method, boiled down:
as §1

In the case of `CCOc1cc(/C=N\Nc2nc3c(c(=O)n(C)c(=O)n3C)n2Cc2ccccc2OC)cc(OCC)c1OCC`, the GI50 in test [1] (read-out: GI50) was 5.16 µM; in test [1] (read-out: pGI50 (converted)), 5.13 µM.
As to `CCOc1cc(/C=N\Nc2nc3c(c(=O)n(C)c(=O)n3C)n2Cc2ccc(C)cc2)ccc1O`, the results for the GI50 in test [1] (read-out: GI50) and in test [1] (read-out: pGI50 (converted)) were 9.75 µM and 9.77 µM, respectively.
As to `CCOC(=O)c1ccccc1Cn1c(N/N=C\c2cc(OCC)c(OCC)c(OCC)c2)nc2c1c(=O)n(C)c(=O)n2C`, the GI50 in test [1] (read-out: GI50) is 48.3 µM; in test [1] (read-out: pGI50 (converted)) it was 47.9 µM.
The like results for `CCOc1cc(/C=N\Nc2nc3c(c(=O)n(C)c(=O)n3C)n2Cc2ccccc2[N+](=O)[O-])ccc1O` were, in that order, 8.5 µM and 8.51 µM.
The like results for `CCOc1cc(/C=N\Nc2nc3c(c(=O)n(C)c(=O)n3C)n2Cc2ccc(Cl)cc2)ccc1O` were, in that order, 5.21 µM and 5.25 µM.
For `CCOc1cc(/C=N\Nc2nc3c(c(=O)n(C)c(=O)n3C)n2Cc2ccccc2C(=O)O)ccc1O` the same measures were 178 µM and 178 µM.
`CCOc1cc(/C=N\Nc2nc3c(c(=O)n(C)c(=O)n3C)n2Cc2ccc([N+](=O)[O-])cc2)ccc1O`: the GI50 in test [1] (read-out: GI50) is 5.47 µM; in test [1] (read-out: pGI50 (converted)), 5.5 µM.
For `CCOC(=O)c1ccccc1Cn1c(N/N=C\c2ccc(O)c(OCC)c2)nc2c1c(=O)n(C)c(=O)n2C`, the GI50 is 106 µM in test [1] (read-out: GI50) and 107 µM in test [1] (read-out: pGI50 (converted)).
With `O=C(Nc1ccccc1C(=O)c1ccccc1)c1cc([N+](=O)[O-])cc([N+](=O)[O-])c1`, the GI50 in test [1] (read-out: GI50) was 123 µM. In addition, in test [2], the IC50 turned out to be 46.7 mM. Moreover, the inhibition was determined as 52% in test [3], 28% in test [4] and 20% in test [5].
Regarding `CCOc1cc(/C=N\Nc2nc3c(c(=O)n(C)c(=O)n3C)n2Cc2ccc([N+](=O)[O-])cc2)cc(OCC)c1OCC`, the GI50 in test [1] (read-out: GI50) is 18.9 µM; in test [1] (read-out: pGI50 (converted)), 19.1 µM.
